Compounds with a hit are over-represented: about 2.1% of the library has one in this group of screens.
TNAP act DEA – activates human TNAP at intermediate phosphate acceptor concentration; P05186; purified TNAP, CDP-star luminescence, 100 mM DEA, 30 min; stronger effect = higher value; scale: 0 levamisole-inhibited, 1 vehicle-only enzyme; activation factor at 20 µM; 64,000 tested, under 10 active; AID 813;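 active = activation factor of at least 2 at 20 µM, relative to controls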
Ec RNAP inh – inhibitors of Escherichia coli RNA polymerase. P0A8V2. E. coli RNA polymerase, fluorescence transcription assay. inhibition, %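 (tested at 10 µM)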. 0.2% of 62,000 active; in the data active = inhibition above about 20%;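 note: 0% = enzyme without compound and 100% = no enzyme blank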
RORA act – activators of human nuclear receptor RORA. activation, % at 10 µM. 1.5% of 65,000 active. P35398. CHO-K1 Gal4-RORA LBD luciferase reporter, luminescence; percent increase over mock-subtracted basal signal;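 active = activation above the mean of all tested compounds plus 3 SD, cut at about 49% in these data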;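 note: 0% = DMSO-treated RORA cells and 100% = added signal equal to DMSO minus mock-transfected cells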
SF-1 act – activates the human nuclear receptor SF-1; Q13285; CHO-K1 Gal4-SF-1 LBD luciferase reporter; % increase over DMSO SF-1-specific signal; activation, % at 10 µM; 1.9% of 65,000 active; AID 522;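 active = activation above the mean activation of all tested compounds plus 3 SD, cut at about 50% in these data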
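Assay system – CHO-K1 cells with Gal4–hSF-1 LBD chimera plus Gal4-driven luciferase · Quantity – 4,000 cells per well · Times – compound added 1 h post-seeding, 20 h exposure at 37 °C, 5% CO2 · Measured by – luciferase light emission · Benchmarks – DMSO and mock-transfected background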
MT1-MMP txn act – activates MT1-MMP transcription; HT1080 MT1-MMP promoter luciferase reporter, luminescence, overnight; stronger effect = higher value; activation factor at 10 µM; 0.16% of 86,000 active; AID 750;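 active = activation factor of at least 2 for MT1-MMP transcription at 10 µM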
* hit, by the source's call; · = no result shown.

SMILES	TNAP act DEA	Ec RNAP inh	RORA act	SF-1 act	MT1-MMP txn act
COC(=O)[C@@H]1C[C@H]2CC[C@H](O)C[C@H]2N1CC1CC1	·	·	·	·	1.1
C=C(CC1(CNP(=O)(c2ccccc2)c2ccccc2)CC1)c1ccccc1	·	·	·	·	2*
O=P(N[C@@H](c1ccccc1)[C@@H]1C[C@H]1CO)(c1ccccc1)c1ccccc1	·	·	·	·	1.4
O=C(c1cc2c(s1)-c1ccccc1OC2)N1CCC2(CC1)OCCO2	0.9	-18	54*	61*	1.3
CC1(C)CN=C(Nc2nc3ccccc3s2)S1	1.1	4	54*	70*	1.1
COC(=O)[C@@]1(Cc2ccccc2)[C@H]2c3cc(C(=O)N(C)C)n(C)c3C[C@H]2CN1C(=O)c1ccccc1	·	·	·	·	1.1
O=C(C1CCN(c2nc3ccc(Br)cc3s2)CC1)N1CCC2(CC1)OCCO2	0.9	5	8	6	1.5
Cc1ccc2nc(N3CCC(C(=O)N4CCC5(CC4)OCCO5)CC3)sc2c1	0.9	2	30	74*	1.3

Screening results (PubChem)
